PubChem BioAssay AID504653 (Molecular Libraries Program, Specialized Chemistry Center, …, 2011)
Calls of active or inactive are those of the source.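 The calls were made as follows: active = caspase 3/7 peak fold activation above 5 at a dose under 20 µM within 7 h; inactive = the rest.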

Tested on: SW403 caspase-3/7 Glo luminescence, 7 h
Experiment: apoptosis induction by VCP inhibitors – cell-based, mechanism study for p97 inhibitor project (AID 504653)
Conditions: hits give high values
How it was run: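 Assay system: SW403 cells / Benchmarks: 1 % DMSO wells as reference / Signal: Caspase-3/7 Glo reagent, luminescence / Schedule: 7 h compound exposure, then 1 h reagent incubation at room temperature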

| Compound | maximal fold activation |
| --- | --- |
| Cc1ccc(CNc2nc(NCc3ccccc3)c3ccccc3n2)cc1 | 13 (inactive) |
| c1ccc(CNc2nc(N3CCOc4ccccc43)nc3ccsc23)cc1 | 1.4 (inactive) |
| CCN(CC)CCOc1cccc2c(NCc3ccccc3)nc(N3CCOc4ccccc43)nc12 | 8 (inactive) |
| Fc1cccc(CNc2nc(NCc3ccccc3)c3ccccc3n2)c1 | 5.9 (inactive) |
| Brc1cccc(CNc2nc(NCc3ccccc3)c3ccccc3n2)c1 | 18 |
| c1ccc(CNc2nc(N3CCOc4ccccc43)nc3ccccc23)cc1 | 1.6 (inactive) |
| FC(F)(F)c1ccc(CNc2nc(NCc3ccccc3)c3ccccc3n2)cc1 | 26 |
| OCCOc1cccc2c(NCc3ccccc3)nc(N3CCOc4ccccc43)nc12 | 1.3 (inactive) |

More lines, now with the values ahead:

| maximal fold activation | Compound |
| --- | --- |
| 7.3 (inactive) | Clc1cccc(Nc2nc(NCc3ccccc3)c3ccccc3n2)c1 |
| 15 (inactive) | Fc1cccc(Nc2nc(NCc3ccccc3)c3ccccc3n2)c1 |
| 12 (inactive) | COc1cccc2c(NCc3ccccc3)nc(NCc3ccccc3)nc12 |
| 24 | COc1cccc2c(NCc3ccccc3)nc(NCc3cccs3)nc12 |
| 1.6 (inactive) | COc1cccc2c(NCc3ccccc3)nc(N3CCOc4ccccc43)nc12 |
| 3.3 (inactive) | COc1cccc(CNc2nc(NCc3ccccc3)c3ccccc3n2)c1 |
| 29 | COc1cccc2c(NCc3ccccc3)nc(-n3c(N)nc4ccccc43)nc12 |
| 16 | COc1cccc2c(NCc3ccccc3)nc(Nc3nc4ccccc4n3C)nc12 |
| 1.6 (inactive) | COc1cccc2c(NCc3ccccc3)nc(-n3c(N)nc4cc(Cl)c(Cl)cc43)nc12 |
